From publication PMC3270116 (Analytical Biochemistry, 2011)
“Also recorded” adds a separate entry of the source.

How the values were obtained:
[1] = target: T1, serine racemase (SR) in HepG2 cells (Homo sapiens, UniProt Q9GZT4); assay: CE-LIF measurement of intra-cellular D-Ser production in HepG2 cells; format: cell-based; conditions: 36 h, HepG2, n = 3
T1 sequence (Q9GZT4 1-340): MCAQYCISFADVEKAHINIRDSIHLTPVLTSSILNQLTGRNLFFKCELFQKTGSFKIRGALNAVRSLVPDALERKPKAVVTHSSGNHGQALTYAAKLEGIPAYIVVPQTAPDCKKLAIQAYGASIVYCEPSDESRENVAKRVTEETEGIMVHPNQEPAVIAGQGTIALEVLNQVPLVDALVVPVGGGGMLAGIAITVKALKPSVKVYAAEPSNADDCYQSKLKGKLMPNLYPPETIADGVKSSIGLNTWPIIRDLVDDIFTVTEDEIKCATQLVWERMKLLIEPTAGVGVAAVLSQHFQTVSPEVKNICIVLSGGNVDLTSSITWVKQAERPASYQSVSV
In short: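 Medium for HepG2 was EMEM with 1% L-Gln, 10% FBS, 1% sodium pyruvate and 1% penicillin/streptomycin. Cells at >70% confluence (37 °C, 5% CO2) were exposed for 36 h to medium with substrate amino acid (0–20 mM) or inhibitor amino acid (0–8 mM), in triplicate. Cell extracts in ACN with D-Arg internal standard were FITC-derivatized. CE-LIF used 0.5 mM HP-β-CD in 80 mM borate, pH 9.3, with D-Ser quantified against FITC-D-Arg.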

[2] = system: SR purified from mouse brain; conditions: cited from earlier work
[3] = system: SR protein (monomer and dimer) in PC-12 cells; assay: Western blot of SR protein expression in PC-12 cells; format: cell-based, rat; conditions: PC-12, Gly 6 mM, 36-h treatment
In short: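 Lysates were BCA-assayed, and 20 μg protein per lane was run on reducing 4–12% SDS-PAGE and moved to PVDF. Blots were blocked in 5% milk, probed with a […] SR antibody, then an HRP secondary, and detected by ECL. Bands were quantified by densitometry, normalised to β-actin, n=2.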

[4] = target: purified recombinant human SR; conditions: cited from earlier work
[5] = target: T2, serine racemase (SR) in 1321N1 cells (Homo sapiens, UniProt Q9GZT4); assay: CE-LIF measurement of intra-cellular D-Ser production in 1321N1 cells; format: cell-based; conditions: for intra-cellular D-Ser production: 36 h, 1321N1, n = 3
T2 sequence (Q9GZT4 1-340): T1 sequence (Q9GZT4 1-340)
In short: (§1)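 PC-12 cells were kept in RPMI-1640 with 10% horse serum and 5% FBS, and 1321N1 cells in DMEM with 10% FBS. […] Pellets were spiked with D-Arg internal standard, ACN-extracted, dried and FITC-labelled. CE-LIF used 0.5 mM HP-β-CD in 80 mM borate, pH 9.3.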

[6] = target: T3, serine racemase (SR) in C6 cells (Rattus norvegicus, UniProt Q76EQ0); assay: CE-LIF measurement of intra-cellular D-Ser production in C6 cells; format: cell-based; conditions: for intra-cellular D-Ser production: 36 h, C6, n = 3
T3 sequence (Q76EQ0 1-333): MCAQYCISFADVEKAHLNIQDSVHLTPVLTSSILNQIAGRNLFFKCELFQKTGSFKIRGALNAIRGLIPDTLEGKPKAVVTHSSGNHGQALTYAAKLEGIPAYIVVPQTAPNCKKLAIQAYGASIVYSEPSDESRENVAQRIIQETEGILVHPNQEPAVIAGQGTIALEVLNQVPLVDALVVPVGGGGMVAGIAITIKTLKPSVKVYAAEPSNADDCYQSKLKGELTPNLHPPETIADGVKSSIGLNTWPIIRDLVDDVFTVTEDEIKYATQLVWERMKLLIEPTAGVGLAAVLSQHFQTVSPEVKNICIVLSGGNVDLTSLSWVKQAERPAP
In short: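 C6 cells in DMEM with L-Gln, 10% FBS and 1% penicillin/streptomycin were grown at 37 °C in 5% CO2 to >70% confluence. They were then incubated for 36 h in medium with substrate amino acid (0–20 mM) or inhibitor amino acid (0–8 mM), in triplicate. ACN extracts with D-Arg internal standard were FITC-labelled, then run by CE-LIF in 0.5 mM HP-β-CD/80 mM borate, pH 9.3. D-Ser was quantified by area ratio to FITC-D-Arg.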

[7] = target: T4, serine racemase (SR) in PC-12 cells (Rattus norvegicus, UniProt Q76EQ0); assay: CE-LIF measurement of intra-cellular D-Ser production in PC-12 cells; format: cell-based; conditions: for intra-cellular D-Ser production: 36 h, PC-12, n = 3
T4 sequence (Q76EQ0 1-333): T3 sequence (Q76EQ0 1-333)
In short: as §1

SMILES: NCC(=O)O [Gly, glycine]
- intra-cellular D-Ser production ([1]; Gly 0.25 mM in media): 14.96 ± 0.91
- intra-cellular D-Ser production ([1]; Gly 0.50 mM in media): 13.85 ± 0.22
- intra-cellular D-Ser production ([1]; Gly 1.0 mM in media): 10.88 ± 0.17
- intra-cellular D-Ser production ([1]; Gly 2.0 mM in media): 10.77 ± 0.14
- intra-cellular D-Ser production ([1]; Gly 4.0 mM in media): 10.31 ± 0.32
- intra-cellular D-Ser production ([1]; Gly 6.0 mM in media): 8.60 ± 0.12
- intra-cellular D-Ser production ([1]; Gly 8.0 mM in media): 7.78 ± 0.27
- reduction in the D-Ser production ([2]; 2 mM Gly in incubation media): 80%
- Ki ([2]; competitive inhibitor): 150 µM
- SR dimer or SR monomer expression relative to control [3]: neither of these treatments produced a significant change; also recorded: without causing a significant change
- Ki [4]: 370 µM
- reduction in intra-cellular D-Ser concentrations ([5]; 1321N1, Gly 0.25 to 8.0 mM added to incubation buffer): 35%
- intra-cellular D-Ser production ([5]; Gly 0.25 mM in media): 9.05 ± 2.48
- intra-cellular D-Ser production ([5]; Gly 0.50 mM in media): 8.34 ± 2.16
- intra-cellular D-Ser production ([5]; Gly 1.0 mM in media): 7.38 ± 2.01
- intra-cellular D-Ser production ([5]; Gly 2.0 mM in media): 6.69 ± 1.80
- intra-cellular D-Ser production ([5]; Gly 4.0 mM in media): 6.53 ± 1.98
- intra-cellular D-Ser production ([5]; Gly 6.0 mM in media): 6.32 ± 1.83
- intra-cellular D-Ser production ([5]; Gly 8.0 mM in media): 6.29 ± 1.04
- IC50 ([5]; read-out: IC50 for the Gly inhibition of SR, 1321N1, 36 h, n = 3): 680 ± 150 µM
- reduction in intra-cellular D-Ser concentrations ([6]; C6, Gly 0.25 to 8.0 mM added to incubation buffer): 97%
- intra-cellular D-Ser production ([6]; Gly 0.25 mM in media): 3.74 ± 0.12
- intra-cellular D-Ser production ([6]; Gly 0.50 mM in media): 3.49 ± 0.17
- intra-cellular D-Ser production ([6]; Gly 1.0 mM in media): 3.15 ± 0.13
- intra-cellular D-Ser production ([6]; Gly 2.0 mM in media): 1.69 ± 0.14
- intra-cellular D-Ser production ([6]; Gly 4.0 mM in media): 0.51 ± 0.11
- intra-cellular D-Ser production ([6]; Gly 6.0 mM in media): 0.41 ± 0.07
- intra-cellular D-Ser production ([6]; Gly 8.0 mM in media): 0.11 ± 0.07
- intra-cellular D-Ser production ([7]; Gly 0.25 mM in media): 15.91 ± 1.72
- intra-cellular D-Ser production ([7]; Gly 0.50 mM in media): 13.86 ± 2.02
- intra-cellular D-Ser production ([7]; Gly 1.0 mM in media): 11.59 ± 2.43
- intra-cellular D-Ser production ([7]; Gly 2.0 mM in media): 8.30 ± 0.51
- intra-cellular D-Ser production ([7]; Gly 4.0 mM in media): 7.82 ± 0.49
- intra-cellular D-Ser production ([7]; Gly 6.0 mM in media): 4.64 ± 1.36
- intra-cellular D-Ser production ([7]; Gly 8.0 mM in media): 2.72 ± 0.44
- decrease in intra-cellular D-Ser ([7]; PC-12, 6 mM Gly): 77%
- IC50 ([7]; read-out: IC50 for the Gly inhibition of SR, PC-12, 36 h, n = 3): 1.24 ± 0.39 mM
